This note sets out measurements from ChEMBL document CHEMBL2321666, “Discovery of a Series of Thiazole Derivatives as Novel Inhibitors of Metastatic Cancer Cell Migration and Invasion” (ACS Med Chem Lett, 2013).

Usually IC50 stands for the concentration needed to halve the response being measured. One may read the inhibition as how much of the control response was suppressed.

Data set [1] deals with MDA-MB-231. The experiment in a line: Inhibition of cell migration in human MDA-MB-231 cells assessed as total number of cells at 10 uM after 24 hrs by transwell migration assay relative to control; values are per cent of control. The note with it: MDA-MB-231, 24 h.
In data set [2] the test system is MDA-MB-231. The experiment in a line: Cytotoxicity against human MDA-MB-231 cells assessed as colony formation at 10 uM after 2 weeks relative to control. In kind it is cell-based. The note with it: mda-mb-231, 336 h. In a few lines: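 Clonogenic assay: MDA-MB-231 cells grown for 14 days in six-well plates with or without 10 μM compound. Colony formation expressed as % of DMSO vehicle control.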

Data set [3] concerns MDA-MB-231. Kind of data set: Inhibition of cell migration in human MDA-MB-231 cells assessed as total number of cells after 24 hrs by transwell migration assay. The note with it: for IC50: MDA-MB-231, 24 h. Format: functional, cell-based. In a few lines:
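Dose-response transwell migration in MDA-MB-231 cells: 2.5 × 10^4 cells in serum-free upper chamber, 5% FBS in the lower chamber.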

Data set [4] relates to MDA-MB-231. Kind of data set: Inhibition of cell invasion in human MDA-MB-231 cells assessed as total number of cells at 10 uM after 24 hrs by matrigel invasion assay relative to control. Format: functional. The following applies: MDA-MB-231, 24 h.
The subject of data set [5] is HeLa. Kind of data set: Inhibition of cell migration in human HeLa cells assessed as total number of cells at 10 uM after 24 hrs by transwell migration assay relative to control. In kind it is functional.
The test system of data set [6] is HeLa. Kind of data set: Cytotoxicity against human HeLa cells assessed as colony formation at 10 uM after 2 weeks relative to control. In kind it is cell-based. The following applies: 336 h.
Data set [7] deals with A549. The experiment in a line: Inhibition of cell migration in human A549 cells assessed as total number of cells at 10 uM after 24 hrs by transwell migration assay relative to control. The note with it: A549, 24 h. In kind it is functional.
Data set [8] deals with MDA-MB-231. The experiment in a line: Reduction of fascin localization in actin-rich membrane protrusion in human MDA-MB-231 cells at 10 uM by immuno fluorescence microscopic analysis. In kind it is functional, cell-based.
In data set [9] the test system is MDA-MB-231. Kind of data set: Inhibition of serum-induced actin-rich membrane protrusion in human MDA-MB-231 cells assessed as reduction of f-actin intensity at 10 uM after overnight incubation by fluorescent microscopic analysis. Format: functional. In a few lines:
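MDA-MB-231 cells serum-starved with or without 10 μM compound, then serum-stimulated for 2 h to induce actin-rich membrane protrusions. F-actin was stained and imaged by fluorescence microscopy, and f-actin intensity was quantified against DMSO-treated cells.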

Calls of active or inactive are those of the source. The rule behind the calls is not given here.

For `CCCCCC(=O)Nc1nc(-c2ccccc2)cs1`, the level, % of control at 10 µM in data set [1] is 75.2%. Moreover, the Activity in data set [2] worked out at 90.7%.
In the case of `Nc1nc(-c2ccccc2)cs1`, the level, % of control at 10 µM in [1] was 86%. The Activity in data set [2] came to 103.6%.
Take `Cc1ccc(-c2csc(NC(=O)c3cccs3)n2)c(C)c1`: in data set [1], the level, % of control at 10 µM worked out at 40.9%. In data set [2], the Activity worked out at 67.5%.
The matching figures for `Cc1ccc(-c2cs/c(=N/C(=O)c3cccs3)n2C)c(C)c1`: 37.1% and 102.3%.
For the compound `O=C(Nc1nc(-c2ccccc2)cs1)c1cccs1`, in [3], the half-inhibitory concentration (IC50) stood at 2490 nM. Moreover, the inhibition at 10 µM stood at 40% in [4] and 60% in data set [5]. The level, % of control at 10 µM in data set [1] was 34.5%. The Activity in data set [2] was found to be 85.9%.
Regarding `CN(C(=O)C1CCCCC1)c1nc(-c2ccccc2)cs1`, the level, % of control at 10 µM in data set [1] turned out to be 72.7%. Also, the Activity in data set [2] was determined as 97.5%.
For `Cn1c(-c2ccccc2)cs/c1=N/C(=O)c1ccc(Br)cc1`, in that order: 59.7% and 63.8%.
Consider `Cn1c(-c2ccccc2)cs/c1=N/C(=O)c1ccccc1`, for which the half-maximal inhibitory concentration (IC50) in data set [3] came out at 189 nM. Further, the values for the inhibition at 10 µM in data set [4] and in data set [5] were 40% and 60%, respectively. Moreover, in data set [1], the level, % of control at 10 µM is 13%. For the same compound, the Activity in [2] was 25.2%; in data set [6] it was “Toxic”.
In the case of `COc1cc(OC)c(-c2cs/c(=N/C(=O)c3ccccc3)n2C)c(OC)c1`, the level, % of control at 10 µM in [1] was 40.6%. Also, in data set [2], the Activity was 94%.
The matching figures for `COc1ccc(C(=O)/N=c2/scc(-c3ccccc3)n2C)cc1OC`: 35.9% and 40.9%.
The matching figures for `CN(C(=O)c1ccc(Br)cc1)c1nc(-c2ccccc2)cs1`: 78.2% and 107.7%.
As for `COc1ccc(C(=O)N(C)c2nc(-c3ccccc3)cs2)cc1OC`, the level, % of control at 10 µM in data set [1] turned out to be 43.5%. The Activity in data set [2] stood at 97.1%.
The matching figures for `COc1cc(C(=O)Nc2nc(-c3ccccc3)cs2)cc(OC)c1OC`: 46.5% and 80.9%.
For `O=C(Nc1nc(-c2ccccc2)cs1)C1CCCCC1`, in that order: 92.7% and 103.4%.
For `O=C(Nc1nc(-c2ccccc2)cs1)c1ccco1`, in that order: 88% and 98.8%.
`Cc1ccc(-c2csc(N(C)C(=O)c3cccs3)n2)c(C)c1`: in [1], the level, % of control at 10 µM came out at 72.2%. Moreover, in data set [2], the Activity is recorded as 97.7%.
With `COc1cc(C(=O)/N=c2/scc(-c3ccccc3)n2C)cc(OC)c1OC`, in [1], the level, % of control at 10 µM stood at 26.5%. Moreover, the Activity in [2] was 75.4%.
`Cc1ccc(-c2csc(NC(=O)c3ccccc3)n2)c(C)c1`: the IC50 in data set [3] was found to be 839 nM. Further, the inhibition at 10 µM was found to be 40% in [4] and 60% in data set [5]. Moreover, the level, % of control at 10 µM in [1] is 33.7%. For the same compound, the Activity in [2] turned out to be 85%.
Take `O=C(Nc1nc(-c2ccccc2)cs1)c1cccnc1`: the level, % of control at 10 µM in [1] stood at 80.8%. For the same compound, in data set [2], the Activity is listed as 102.8%.
The matching figures for `CN(C(=O)C1CCCC1)c1nc(-c2ccccc2)cs1`: 54.3% and 132.4%.
For `COc1ccc(C(=O)Nc2nc(-c3ccccc3)cs2)cc1OC`, in that order: 18.6% and 57.3%.
`CCn1c(-c2ccccc2)cs/c1=N/C(=O)c1cccs1`: in data set [3], the IC50 was determined as 2080 nM. Moreover, the results for the inhibition at 10 µM in data set [4] and in data set [5] were 40% and 60%, respectively. Further, the level, % of control at 10 µM in data set [1] is 32.1%. Also, the Activity worked out at 97.7% in data set [2] and 45% in [6].
On to `Cn1c(-c2ccccc2)cs/c1=N/C(=O)c1cccs1`, for which the level, % of control at 10 µM in [1] amounted to 43.3%. Moreover, the Activity in data set [2] is given as 85%.
The matching figures for `CCCCCCCCCCCC(=O)N(C)c1nc(-c2ccccc2)cs1`: 80% and 111.1%.
Take `Cn1c(-c2ccccc2)cs/c1=N/C(=O)c1ccco1`: the level, % of control at 10 µM in data set [1] is 77.6%. In addition, the Activity in data set [2] is given as 107.3%.
The matching figures for `COc1cc(OC)c(-c2csc(N(C)C(=O)c3ccccc3)n2)c(OC)c1`: 91.5% and 110.4%.
For the compound `O=C(Nc1nc(-c2ccccc2)cs1)C1CCCC1`, the level, % of control at 10 µM in data set [1] is 68.2%. Also, the Activity in data set [2] is 99.8%.
With `Cn1c(-c2ccccc2)cs/c1=N/C(=O)c1ccc(Cl)cc1`, the half-inhibitory concentration (IC50) in [3] was 1120 nM. In addition, the inhibition at 10 µM in data set [4] worked out at 40%; in data set [5], 60%. For the same compound, in data set [1], the level, % of control at 10 µM amounted to 28.1%. Moreover, the Activity in data set [2] is listed as 98.2%.
As to `O=C(Nc1nc(-c2ccccc2)cs1)c1ccncc1`, the concentration for half-maximal inhibition (IC50) in data set [3] is 2870 nM. In addition, the values for the inhibition at 10 µM in [4] and in data set [5] were 40% and 60%, respectively. For the same compound, the level, % of control at 10 µM in data set [1] was found to be 32.3%. Besides, the Activity in data set [2] turned out to be 95.5%.
In the case of `Cc1ccc(-c2csc(N)n2)c(C)c1`, the level, % of control at 10 µM in data set [1] came to 45.5%. Moreover, the Activity in [2] is listed as 110.9%.
As to `CCCCCCCCCCCC(=O)Nc1nc(-c2ccccc2)cs1`, the IC50 in [3] is 1010 nM. Also, the values for the inhibition at 10 µM in [4] and in data set [5] were 40% and 60%, respectively. Further, the level, % of control at 10 µM in [1] was 28.3%. Moreover, the Activity is listed as 71.5% in data set [2] and “Non-toxic” in [6].
Turning to `COc1cc(OC)c(-c2csc(NC(=O)c3ccccc3)n2)c(OC)c1`, the level, % of control at 10 µM in data set [1] worked out at 59.2%. Further, the Activity in data set [2] was found to be 108.8%.
For the compound `O=C(Nc1nc(-c2ccccc2)cs1)c1ccc(Cl)cc1`, the level, % of control at 10 µM in [1] was 78%. The Activity in data set [2] came out at 95%.
With `CCN(C(=O)c1ccco1)c1nc(-c2ccccc2)cs1`, in data set [1], the level, % of control at 10 µM was 54.5%. Besides, the Activity in data set [2] was found to be 96.5%.
As to `O=C(Nc1nc(-c2ccccc2)cs1)c1ccc(Br)cc1`, the level, % of control at 10 µM in data set [1] turned out to be 103%. For the same compound, the Activity in data set [2] is reported as 98.6%.
As to `CN(C(=O)c1ccccc1)c1nc(-c2ccccc2)cs1`, the half-maximal inhibitory concentration (IC50) in [3] was 366 nM. In addition, the inhibition at 10 µM in data set [4] was determined as 40%; in data set [5], 60%. Besides, in [1], the level, % of control at 10 µM amounted to 39.2%. Also, the Activity in data set [2] was 123.4%.
Turning to `Cc1ccc(-c2cs/c(=N/C(=O)c3ccccc3)n2C)c(C)c1`, the inhibition at 10 µM in data set [7] is 80%; in data set [4], 60%; in data set [9], 55%; in data set [5], 80%. For the same compound, the inhibition result in [3] is “Dose-dependent effect”. Also, the half-inhibitory concentration (IC50) in data set [3] worked out at 176 nM. Besides, the level, % of control at 10 µM in [1] was 14.3%. Also, the result in [8] was Active. Further, the figures for the Activity in data set [2] and in [6] were 120.9% and 85%, respectively.
With `Cn1c(-c2ccccc2)cs/c1=N/C(=O)c1cccnc1`, the level, % of control at 10 µM in [1] amounted to 62%. For the same compound, in [2], the Activity was 111.5%.
With `O=C(Nc1nc(-c2ccccc2)cs1)c1ccccc1`, the IC50 in data set [3] worked out at 1290 nM. Besides, the inhibition at 10 µM was 40% in [4] and 60% in [5]. In addition, in data set [1], the level, % of control at 10 µM is 31.3%. The Activity in data set [2] amounted to 105.2%.
Take `CCCCCC(=O)N(C)c1nc(-c2ccccc2)cs1`: the level, % of control at 10 µM in data set [1] was 71.4%. Moreover, the Activity in data set [2] was determined as 127.5%.
